Measured values taken from ChEMBL document CHEMBL3425414, “Synthesis of a New Peptide-Coumarin Conjugate: A Potential Agent against Cryptococcosis” (ACS Med Chem Lett, 2015).
Converted amounts (≈) assume the structure as drawn. The source made the active and inactive calls. No cut-off for these calls is given here. Peptide text beside a SMILES is read from it. * marks the point of attachment. X1 = CCN(CC)c1ccc2cc(-n3cc(CCC(=O)*)nn3)c(=O)oc2c1; Pent4ynoyl = C#CCCC(=O)*

Legend:
[1] = tested on: Cryptococcus gattii species complex; assay: Antifungal activity against Cryptococcus gattii 196L/03 after 72 hrs by microdilution method; assay type: functional, Cryptococcus bacillisporus; conditions: 196L/03, 72 h
Outline: (§1)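 Broth microdilution susceptibility per CLSI M27-A3; MIC reported in […]. Panel includes C. gattii strains (one fluconazole-resistant, L27/01F) and C. neoformans ATCC strains; fluconazole run as reference drug.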

[2] = tested on: Cryptococcus gattii species complex; assay: Antifungal activity against Cryptococcus gattii 29/10893 after 72 hrs by microdilution method; assay type: functional, Cryptococcus bacillisporus; conditions: 29/10893, 72 h; outline: as §1
Cryptococcus neoformans [3] = assay: Antifungal activity against Cryptococcus neoformans ATCC 24067 after 72 hrs by microdilution method; assay type: functional; conditions: ATCC 24067, 72 h; outline: as §1
[4] = tested on: Cryptococcus gattii species complex; assay: Antifungal activity against Cryptococcus gattii 23/10993 after 72 hrs by microdilution method; assay type: functional, Cryptococcus bacillisporus; conditions: 23/10993, 72 h; outline: as §1
[5] = tested on: Cryptococcus gattii species complex; assay: Antifungal activity against Cryptococcus gattii ICB 181 after 72 hrs by microdilution method; assay type: functional, Cryptococcus bacillisporus; conditions: ICB 181, 72 h; outline: as §1
[6] = tested on: Cryptococcus gattii species complex; assay: Antifungal activity against fluconazole-resistant Cryptococcus gattii L27/01F after 72 hrs by microdilution method; assay type: functional, Cryptococcus bacillisporus
Outline: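 Broth microdilution susceptibility test following the CLSI M27-A3 standard; the MIC is reported in […]. Fluconazole is run in parallel as the reference drug across the C. gattii and C. neoformans strain panel.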

Cryptococcus gattii = assay: Antifungal activity against Cryptococcus gattii ATCC 24065 after 72 hrs by microdilution method; conditions: ATCC 24065, 72 h
[7] = tested on: Cryptococcus gattii species complex; assay: Antifungal activity against Cryptococcus gattii L28/02 after 72 hrs by microdilution method; assay type: functional, Cryptococcus bacillisporus; conditions: L28/02, 72 h; outline: as §1
[8] = tested on: Cryptococcus gattii species complex; assay: Antifungal activity against Cryptococcus gattii L24/01 after 72 hrs by microdilution method; assay type: functional, Cryptococcus bacillisporus; conditions: L24/01, 72 h; outline: as §1
[9] = tested on: Cryptococcus gattii species complex; assay: Antifungal activity against Cryptococcus gattii L27/01 after 72 hrs by microdilution method; assay type: functional, Cryptococcus bacillisporus; conditions: L27/01, 72 h; outline: as §1
Cryptococcus neoformans [10] = assay: Antifungal activity against Cryptococcus neoformans ATCC 62066 after 72 hrs by microdilution method; assay type: functional; conditions: ATCC 62066, 72 h; outline: as §1
[11] = tested on: Cryptococcus gattii species complex; assay: Antifungal activity against Cryptococcus gattii LMM 818 after 72 hrs by microdilution method; assay type: functional, Cryptococcus bacillisporus; conditions: LMM 818, 72 h; outline: as §1
[12] = tested on: Cryptococcus bacillisporus; assay: Antifungal activity against Cryptococcus gattii ATCC 32608 after 72 hrs by microdilution method; assay type: functional; conditions: ATCC 32608, 72 h; outline: as §1
Cryptococcus neoformans [13] = assay: Antifungal activity against Cryptococcus neoformans ATCC 28957 after 72 hrs by microdilution method; assay type: functional; conditions: ATCC 28957, 72 h; outline: as §1
[14] = tested on: Cryptococcus gattii species complex; assay: Antifungal activity against Cryptococcus gattii 547/OTT after 72 hrs by microdilution method; assay type: functional, Cryptococcus bacillisporus; outline: as §1
[15] = tested on: Cryptococcus gattii species complex; assay: Antifungal activity against Cryptococcus gattii L135/03 after 72 hrs by microdilution method; assay type: functional, Cryptococcus bacillisporus; conditions: L135/03, 72 h; outline: as §1
Cryptococcus neoformans [16] = assay: Antifungal activity against Cryptococcus neoformans ATCC 96806 after 72 hrs by microdilution method; assay type: functional; conditions: ATCC 96806, 72 h; outline: as §1
[17] = tested on: Cryptococcus gattii species complex; assay: Antifungal activity against Cryptococcus gattii 1913ER after 72 hrs by microdilution method; assay type: functional, Cryptococcus bacillisporus; outline: as §1
[18] = tested on: Cryptococcus bacillisporus; assay: Induction of reactive oxygen species formation in Cryptococcus gattii ATCC 32608 at MIC after 0.5 to 1 hr by dichlorofluorescein diacetate probe-based fluorometric assay relative to control; assay type: functional, organism-based
Outline: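 Endogenous ROS in C. gattii ATCC 32608 cells treated at the compound's MIC, measured fluorometrically (signal proportional to ROS accumulation); untreated cells and compound alone measured for baseline; group differences tested statistically.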

[19] = Induction of reactive oxygen species formation after 0.5 to 1 hr by dichlorofluorescein diacetate probe-based fluorometric assay; assay type: physicochemical

Molecule	MIC [1]	MIC [2]	MIC (Cryptococcus neoformans [3])	MIC [4]	MIC [5]	MIC [6]	MIC (Cryptococcus gattii)	MIC [7]	MIC [8]	MIC [9]	MIC (Cryptococcus neoformans [10])	MIC [11]	MIC [12]	MIC (Cryptococcus neoformans [13])	MIC [14]	MIC [15]	MIC (Cryptococcus neoformans [16])	MIC [17]	Activity [18]	Activity [19]
CCN(CC)c1ccc2cc(N=[N+]=[N-])c(=O)oc2c1	> 990 µM	> 990 µM	> 990 µM	> 990 µM	> 990 µM	> 990 µM	> 990 µM	> 990 µM	> 990 µM	> 990 µM	> 990 µM	> 990 µM	> 990 µM	> 990 µM	> 990 µM	> 990 µM	> 990 µM	> 990 µM	–	–
CCN(CC)c1ccc2cc(-n3cc(CCCO)nn3)c(=O)oc2c1	> 750 µM	> 750 µM	> 750 µM	> 750 µM	> 750 µM	> 750 µM	> 750 µM	> 750 µM	> 750 µM	> 750 µM	> 750 µM	> 750 µM	> 750 µM	> 750 µM	> 750 µM	> 750 µM	> 750 µM	> 750 µM	Active	–
C#CCCC(=O)N[C@@H](CCCNC(=N)N)C(=O)N[C@@H](C)C(=O)N[C@@H](CCCCN)C(=O)N[C@@H](CCCNC(=N)N)C(=O)N[C@@H](CCCNC(=N)N)C(=O)N[C@@H](CCSC)C(=O)N[C@@H](CCC(N)=O)C(=O)N[C@@H](Cc1ccc(O)cc1)C(N)=O (Pent4ynoyl-RAKRRMQY-NH2)	> 220 µM	> 220 µM	> 220 µM	> 220 µM	> 220 µM	> 220 µM	> 220 µM	> 220 µM	> 220 µM	> 220 µM	> 220 µM	> 220 µM	> 220 µM	> 220 µM	> 220 µM	> 220 µM	> 220 µM	> 220 µM	–	–
CCN(CC)c1ccc2cc(-n3cc(CCC(=O)N[C@@H](CCCNC(=N)N)C(=O)N[C@@H](C)C(=O)N[C@@H](CCCCN)C(=O)N[C@@H](CCCNC(=N)N)C(=O)N[C@@H](CCCNC(=N)N)C(=O)N[C@@H](CCSC)C(=O)N[C@@H](CCC(N)=O)C(=O)N[C@@H](Cc4ccc(O)cc4)C(N)=O)nn3)c(=O)oc2c1 (X1-RAKRRMQY-NH2)	40 µM (≈ 57.8 µg/mL)	90 µM (≈ 130 µg/mL)	90 µM (≈ 130 µg/mL)	180 µM (≈ 260 µg/mL)	90 µM (≈ 130 µg/mL)	90 µM (≈ 130 µg/mL)	180 µM (≈ 260 µg/mL)	90 µM (≈ 130 µg/mL)	90 µM (≈ 130 µg/mL)	40 µM (≈ 57.8 µg/mL)	90 µM (≈ 130 µg/mL)	180 µM (≈ 260 µg/mL)	90 µM (≈ 130 µg/mL)	90 µM (≈ 130 µg/mL)	40 µM (≈ 57.8 µg/mL)	40 µM (≈ 57.8 µg/mL)	90 µM (≈ 130 µg/mL)	180 µM (≈ 260 µg/mL)	Active	Not Active
OC(Cn1cncn1)(Cn1cncn1)c1ccc(F)cc1F [FLUCONAZOLE]	100 µM (≈ 30.6 µg/mL)	30 µM (≈ 9.19 µg/mL)	20 µM (≈ 6.13 µg/mL)	50 µM (≈ 15.3 µg/mL)	50 µM (≈ 15.3 µg/mL)	420 µM (≈ 129 µg/mL)	10 µM (≈ 3.06 µg/mL)	100 µM (≈ 30.6 µg/mL)	50 µM (≈ 15.3 µg/mL)	100 µM (≈ 30.6 µg/mL)	30 µM (≈ 9.19 µg/mL)	100 µM (≈ 30.6 µg/mL)	50 µM (≈ 15.3 µg/mL)	3 µM (≈ 0.919 µg/mL)	100 µM (≈ 30.6 µg/mL)	50 µM (≈ 15.3 µg/mL)	150 µM (≈ 45.9 µg/mL)	50 µM (≈ 15.3 µg/mL)	–	–
H-RAKRRMQY-NH2	> 230 µM	> 230 µM	> 230 µM	> 230 µM	> 230 µM	> 230 µM	> 230 µM	> 230 µM	> 230 µM	> 230 µM	> 230 µM	> 230 µM	> 230 µM	> 230 µM	> 230 µM	> 230 µM	> 230 µM	> 230 µM	–	–
